Laboratory results reported in ChEMBL document CHEMBL4725242, “Discovery of GS-9688 (Selgantolimod) as a Potent and Selective Oral Toll-Like Receptor 8 Agonist for the Treatment of Chronic Hepatitis B” (J Med Chem, 2020).

Key:
Toll-like receptor 7 = molecular target: T1, Toll-like receptor 7 (Homo sapiens, UniProt Q9NYK1); test: Agonist activity at TLR7 in human cryopreserved PBMC assessed as induction of IFNalpha production measured after 24 hrs
T1 sequence (Q9NYK1 whole entry): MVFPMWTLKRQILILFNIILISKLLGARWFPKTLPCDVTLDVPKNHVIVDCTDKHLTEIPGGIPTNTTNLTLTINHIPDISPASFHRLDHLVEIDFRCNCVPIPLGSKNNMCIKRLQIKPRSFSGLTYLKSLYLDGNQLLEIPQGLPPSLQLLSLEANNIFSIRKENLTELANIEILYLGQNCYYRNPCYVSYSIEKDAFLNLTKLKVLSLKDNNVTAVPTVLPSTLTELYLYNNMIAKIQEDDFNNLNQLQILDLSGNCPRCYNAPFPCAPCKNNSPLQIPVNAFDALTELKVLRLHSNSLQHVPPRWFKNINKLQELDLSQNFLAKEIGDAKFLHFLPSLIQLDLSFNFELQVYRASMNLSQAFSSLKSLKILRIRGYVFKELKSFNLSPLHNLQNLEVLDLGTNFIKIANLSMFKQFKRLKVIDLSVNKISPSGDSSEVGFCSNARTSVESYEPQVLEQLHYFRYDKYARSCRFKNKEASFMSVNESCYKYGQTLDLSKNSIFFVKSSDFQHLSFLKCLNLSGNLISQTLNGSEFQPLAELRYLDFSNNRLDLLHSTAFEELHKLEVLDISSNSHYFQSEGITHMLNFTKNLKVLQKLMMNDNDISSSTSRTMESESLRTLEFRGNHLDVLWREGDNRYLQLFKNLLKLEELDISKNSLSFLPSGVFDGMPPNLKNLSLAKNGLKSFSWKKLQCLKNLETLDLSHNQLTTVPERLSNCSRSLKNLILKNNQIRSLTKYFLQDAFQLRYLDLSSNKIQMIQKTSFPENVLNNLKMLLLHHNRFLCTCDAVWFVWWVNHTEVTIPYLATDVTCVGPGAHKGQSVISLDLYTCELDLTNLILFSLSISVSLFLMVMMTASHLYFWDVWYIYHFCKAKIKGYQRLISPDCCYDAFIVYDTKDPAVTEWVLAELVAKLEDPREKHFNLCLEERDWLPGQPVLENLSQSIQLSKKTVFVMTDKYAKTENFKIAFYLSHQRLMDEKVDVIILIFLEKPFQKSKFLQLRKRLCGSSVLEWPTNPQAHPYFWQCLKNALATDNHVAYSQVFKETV
How it was run: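 Cryopreserved healthy-donor human PBMC, recovered 2 h at 37°C/5% CO2, then 100k cells/well in RPMI/10% FBS exposed 24 h at 37°C to a 10-point half-log dilution series (0.5% final DMSO). Supernatant IFNα-2a quantified by MSD electrochemiluminescence immunoassay. For the ratio, divided by the IL-12p40 EC50 from the same PBMC screen.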

Toll-like receptor 8 = molecular target: T2, Toll-like receptor 8 (Homo sapiens, UniProt Q9NR97); test: Agonist activity at TLR8 in human cryopreserved PBMC assessed as induction of IL-12p40 production measured after 24 hrs
T2 sequence (Q9NR97 whole entry): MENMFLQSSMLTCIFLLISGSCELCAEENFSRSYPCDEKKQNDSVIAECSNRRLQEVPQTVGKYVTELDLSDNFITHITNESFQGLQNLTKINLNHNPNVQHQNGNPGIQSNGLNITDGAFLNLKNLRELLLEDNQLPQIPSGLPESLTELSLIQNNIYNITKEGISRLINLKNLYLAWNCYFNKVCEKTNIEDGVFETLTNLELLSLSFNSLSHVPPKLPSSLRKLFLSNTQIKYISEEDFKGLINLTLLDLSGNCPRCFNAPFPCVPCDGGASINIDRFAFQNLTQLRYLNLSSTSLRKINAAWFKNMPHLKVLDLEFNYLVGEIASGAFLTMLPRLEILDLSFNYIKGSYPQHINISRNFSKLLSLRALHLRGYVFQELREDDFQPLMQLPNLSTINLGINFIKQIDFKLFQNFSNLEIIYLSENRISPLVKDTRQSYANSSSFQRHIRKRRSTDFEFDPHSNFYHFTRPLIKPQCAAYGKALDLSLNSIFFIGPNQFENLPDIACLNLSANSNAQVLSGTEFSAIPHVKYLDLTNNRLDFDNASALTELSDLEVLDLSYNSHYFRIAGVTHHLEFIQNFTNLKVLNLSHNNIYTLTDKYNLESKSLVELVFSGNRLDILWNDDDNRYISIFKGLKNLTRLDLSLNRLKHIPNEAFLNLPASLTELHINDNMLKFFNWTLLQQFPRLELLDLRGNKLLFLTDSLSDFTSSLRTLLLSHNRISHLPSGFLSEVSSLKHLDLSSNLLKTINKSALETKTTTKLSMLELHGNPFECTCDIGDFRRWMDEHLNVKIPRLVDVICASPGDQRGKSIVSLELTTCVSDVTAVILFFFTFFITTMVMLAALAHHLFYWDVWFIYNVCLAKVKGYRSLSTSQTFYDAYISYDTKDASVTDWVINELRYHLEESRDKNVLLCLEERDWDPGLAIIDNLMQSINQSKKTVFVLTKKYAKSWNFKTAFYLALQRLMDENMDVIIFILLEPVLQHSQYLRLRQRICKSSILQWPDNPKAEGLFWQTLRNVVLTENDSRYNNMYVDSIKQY

[1] = Cytotoxicity against human MT4 cells assessed as reduction in cell viability measured after 4 to 5 days by celltiter-glo assay; type: cell-based; conditions: time 4-5 day
Homo sapiens = organism: Homo sapiens; test: Selectivity ratio of EC50 for TLR7 in human cryopreserved PBMC assessed as induction of IFNalpha production to EC50 for TLR8 in human cryopreserved PBMC assessed as induction of IL-12p40 production
How it was run: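 Cryopreserved healthy-donor human PBMC, recovered 2 h at 37°C/5% CO2, then 100k cells/well in RPMI/10% FBS exposed 24 h at 37°C to a 10-point half-log dilution series (0.5% final DMSO). Supernatant IFNα-2a quantified by MSD electrochemiluminescence immunoassay. Normalized to 10 µM GS-9620 positive and DMSO negative controls; EC50 from 4-parameter logistic fit. For the ratio, divided by the IL-12p40 EC50 from the same PBMC screen.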

[2] = Selectivity index, ratio of CC50 for human MT4 cells to EC50 for TLR8 in human cryopreserved PBMC assessed as induction of IL-12p40 production
[3] = Clearance in cynomolgus monkey hepatic microsomes at 2 uM measured up to 60 mins in presence of NADPH generating system by LC-MS/MS analysis; type: ADME, Macaca fascicularis, Microsome; conditions: liver microsomes
[4] = Apparent permeability across apical to basolateral side in human Caco2 cells measured after 1 to 2 hrs by LC-MS/MS analysis; conditions: Caco-2
[5] = Clearance in human hepatic microsomes at 2 uM measured up to 60 mins in presence of NADPH generating system by LC-MS/MS analysis; type: ADME, Microsome; conditions: liver microsomes
[6] = Dissociation constant, pKa of the compound; type: physicochemical
[7] = Apparent permeability across basolateral to apical side in human Caco2 cells measured after 1 to 2 hrs by LC-MS/MS analysis; conditions: Caco-2
[8] = Clearance in dog hepatic microsomes at 2 uM measured up to 60 mins in presence of NADPH generating system by LC-MS/MS analysis; type: ADME, Canis lupus familiaris, Microsome; conditions: liver microsomes
[9] = Clearance in rat hepatic microsomes at 2 uM measured up to 60 mins in presence of NADPH generating system by LC-MS/MS analysis; type: ADME, Microsome; conditions: liver microsomes

SMILES | EC50 (Toll-like receptor 7) [µM] | EC50 (Toll-like receptor 8) [µM] | CC50 [1] [µM] | further results
CCCC[C@@H](CO)Nc1nc(N)nc2ccccc12 | 0.57 | 0.71 |  | 
CCCC[C@@H](Nc1nc(N)nc2cccnc12)C(N)=O | > 50 | 36 |  | 
CCCC[C@@H](CO)Nc1nc(N)nc2cccnc12 | 0.91 | 0.42 |  | 
CCCC(C)Nc1nc(N)nc2cccnc12 (stereo not drawn) | 5.1 | 3.1 |  | 
CCC[C@@H](CO)Nc1nc(N)nc2cccnc12 | 2 | 0.43 |  | 
CCCC[C@](C)(CO[C@@H]1O[C@H](C(=O)O)[C@@H](O)[C@H](O)[C@H]1O)Nc1nc(N)nc2cc(F)cnc12 | > 50 | > 50 | > 50 | 
C[C@](CO)(CCCCO)Nc1nc(N)nc2cc(F)cnc12 | > 50 | > 50 | > 50 | 
CCCN(CCC)C(=O)C1=Cc2ccc(-c3ccc(C(=O)N4CCCC4)cc3)cc2N=C(N)C1 [MOTOLIMOD] | > 30 | 1.3 |  | 
CCCCOc1nc(N)nc2cccnc12 | > 50 | > 50 |  | 
CCCC[C@](C)(CO)Nc1nc(N)nc2cc(C)cnc12 | > 50 | 0.16 | 23 | Ratio EC50 (Homo sapiens): > 185; Ratio CC50/EC50 [2]: 144; CLhep predicted at 2 µM [3]: 25 mL/min/kg; Papp A→B [4]: 31 ×10⁻⁶ cm/s; CLhep predicted at 2 µM [5]: 8.33 mL/min/kg; pKa [6]: 7.1; Papp B→A [7]: 29 ×10⁻⁶ cm/s; CLhep predicted at 2 µM [8]: 18.3 mL/min/kg; CLhep predicted at 2 µM [9]: 63.3 mL/min/kg
CCCC[C@@](C)(Nc1nc(N)nc2cc(F)cnc12)C(=O)O | > 50 | > 50 | > 50 | 
CCC[C@](C)(CO)Nc1nc(N)nc2cccnc12 | > 50 | 2.4 | > 50 | Ratio CC50/EC50 [2]: >21
CCCC[C@@H](Nc1nc(N)nc2cccnc12)C(=O)O | > 50 | > 50 |  | 
CCCC[C@@H](CO)Nc1cc(N)nc2ccccc12 | > 50 | > 50 |  | 
CCCC[C@H](CO)Nc1cc(N)nc2ccccc12 | > 50 | > 50 |  | 
CCCC[C@@H](Nc1nc(N)nc2cccnc12)C(=O)NC | > 50 | > 50 |  | 
CCCCC[C@](C)(CO)Nc1nc(N)nc2cccnc12 | 20 | 0.58 | 17 | Ratio CC50/EC50 [2]: 29
CCCCNc1nc(N)nc2cccnc12 | 2.2 | 1.9 |  | 
CCCC[C@@](C)(CO)Nc1nc(N)nc2cc(F)cnc12 | > 50 | 3.3 | 0.79 | Ratio CC50/EC50 [2]: 0.2
CCCC[C@H](CCO)Nc1nc(N)nc2cccnc12 | > 50 | 4.3 |  | 
CCCCC(CO)(CCCC)Nc1nc(N)nc2cccnc12 | > 50 | > 50 | 38 | 
CCCCCC[C@](C)(CO)Nc1nc(N)nc2cccnc12 | > 50 | 10 | 3.6 | Ratio CC50/EC50 [2]: 0.4
CCCC[C@H](CN)Nc1nc(N)nc2cccnc12 | > 50 | 25 |  | 
CCCC[C@H](CO)Nc1nc(N)nc2ccccc12 | > 50 | 1.84 |  | pKa [6]: 8.2
CCC[C@H](CO)Nc1nc(N)nc2cccnc12 | > 50 | 19 |  | 
CCCC[C@H](CO)Nc1nc(N)nc2cccnc12 | > 50 | 0.79 | 7.8 | Ratio CC50/EC50 [2]: 10; pKa [6]: 6.8
CCCC[C@](C)(CO)Nc1nc(N)nc2cc(Cl)cnc12 | > 42 | 0.27 | 22 | CLhep predicted at 2 µM [3]: 23.3 mL/min/kg; CLhep predicted at 2 µM [5]: 16.7 mL/min/kg; pKa [6]: 6.4; CLhep predicted at 2 µM [8]: 30 mL/min/kg; CLhep predicted at 2 µM [9]: 56.7 mL/min/kg
CCCCC[C@H](CO)Nc1nc(N)nc2cccnc12 | > 20 | 3.33 |  | 
